Data reported in ChEMBL document CHEMBL3259518, “Semisynthesis, ex vivo evaluation, and SAR studies of coumarin derivatives as potential antiasthmatic drugs” (Eur J Med Chem, 2014).

What was measured:
Format in all cases: functional
[1] = Antiasthamic activity in Wistar rat tracheal ring assessed as reversal of carbachol-induced contraction; settings: Trachea
Procedure, shortened: (§1)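 Tracheas from male Wistar rats (250–300 g) were cleaned and cut into 4–5 mm rings of 2–3 cartilages each. Tension was recorded with force transducers. After equilibration, rings were contracted with 1 µM carbachol and washed every 40 min for 2 h. Cumulative concentration–response curves followed carbachol contraction, with relaxation taken from tone before vs after addition. Theophylline (1.67–550 µM) was the positive control. Six animals per group; EC50 and Emax came from nonlinear curve fitting.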

[2] = Antiasthamic activity in Wistar rat tracheal ring assessed as reversal of carbachol-induced contraction at 0.1 to 500 uM relative to control; settings: Trachea; procedure, shortened: as §1
[3] = tested on: Trachea; assay: Potency index, ratio of theophylline EC50 to compound EC50 for antiasthamic activity in Wistar rat tracheal ring assessed as reversal of carbachol-induced contraction

Structure (SMILES) | EC50 [1] [µM] | Emax [2] [%] | Ratio EC50 [3]
CC(=O)Oc1ccc2c(C)cc(=O)oc2c1 | 360 | 62 | –
Cc1cc(=O)oc2cc(OC(=O)c3ccccc3)ccc12 | – | 34 | –
O=C(Oc1ccc2ccc(=O)oc2c1)c1ccccc1 | – | 26 | –
CCOC(=O)COc1ccc2c(C)cc(=O)oc2c1 | 200 | 70 | –
CCOC(=O)COc1ccc2ccc(=O)oc2c1 | – | 31 | –
O=C(Oc1cc2ccc(=O)oc2cc1OC(=O)c1ccccc1)c1ccccc1 | – | 12 | –
CCOC(=O)COc1cc2ccc(=O)oc2cc1OCC(=O)OCC | – | 33 | –
CC(=O)Oc1ccc2ccc(=O)oc2c1 [7-ACETOXYCOUMARIN] | – | 16 | –
O=c1ccc2cc(O)c(O)cc2o1 [ESCULETIN] | – | 47.9 | –
COc1ccc2c(C)cc(=O)oc2c1 [HYMECROMONE METHYL ETHER] | 230 | 100 | –
Cc1cc(=O)oc2cc(O)ccc12 [HYMECROMONE] | 260 | 90 | –
Cn1c(=O)c2nc[nH]c2n(C)c1=O [THEOPHYLLINE] | 144 | 100 | –
O=c1ccc2ccc(O)cc2o1 [UMBELLIFERONE] | 449 | 67 | –

Further lines, with some results ahead:

EC50 [1] [µM] | Structure (SMILES) | Emax [2] [%] | Ratio EC50 [3]
80 | CCOc1ccc2c(C)cc(=O)oc2c1 | 100 | –
42 | CCOc1cc2ccc(=O)oc2cc1OCC | 100 | 4
89 | CCCOc1cc2ccc(=O)oc2cc1OCCC | 100 | –
231 | CC(=O)Oc1cc2ccc(=O)oc2cc1OC(C)=O | 77 | –
267 | CCCOc1ccc2c(C)cc(=O)oc2c1 | 100 | –
133 | CCCOc1ccc2ccc(=O)oc2c1 [7-PROPOXYCOUMARIN] | 100 | –
245 | CCOc1ccc2ccc(=O)oc2c1 [ETHOXYCOUMARIN] | 100 | –
244 | COc1ccc2ccc(=O)oc2c1 [HERNIARIN] | 100 | –
80 | COc1cc2ccc(=O)oc2cc1OC [SCOPARONE] | 100 | –
